Results: ChEMBL document CHEMBL1817548, “Epigenetic profiling of the antitumor natural product psammaplin A and its analogues” (Bioorg Med Chem, 2011)
Active and inactive are the calls of the source. The calls are words filed in the database; no cut-off is given here.

Tests used:
[1] = target: Histone deacetylase 1 (Homo sapiens) (UniProt Q13547); assay: Inhibition of human recombinant GST-tagged HDAC1 expressed in Sf9 cells using Fluor de Lys as substrate at 5 uM after 0.5 hrs by fluorimetry
Method in brief: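 GST-HDAC1 was expressed in Sf9 cells via baculovirus and purified on glutathione beads. Enzyme was incubated with Fluor de Lys acetyl-lysine substrate ±5 µM compound for 0.5 h at 37 °C, followed by developer for 30 min. Fluorescence was read at ex 360/em 460 nm and reported as percent of control activity.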

[2] = system: U-937; assay: Cell cycle arrest in human U937 cells assessed as accumulation at G1 phase at 5 uM after 30 hrs by propidium iodide staining based flow cytometry; format: functional
Method in brief: (§1)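 U937 cells in RPMI with 10% FBS and antibiotics, kept at 200,000 cells/mL, exposed to compound at 5 µM (in DMSO). DNA content was read by flow cytometry and phases modelled with ModFit. Values are means of independent duplicates.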

[3] = system: U-937; assay: Induction of apoptosis in human U937 cells assessed as caspase 3 activation at 5 uM after 30 hrs by FACS analysis; format: functional
Method in brief: (§2)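 Caspase 3 activity was read in living U937 cells after 5 µM exposure. About 1×10^6 cells were washed twice in cold PBS and loaded 1 h on ice with cell-permeable fluorescent substrate FAM-DEVD-FMK. After washing, cells were analysed by FACS. Runs were in duplicate; values are mean ± SD.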

[4] = target: Histone deacetylase (Homo sapiens) (UniProt Q13547+O15379+Q9UBN7+Q92769+Q9UQL6+Q8WUI4+Q9BY41+Q96DB2+P56524+Q9UKV0+Q969S8); assay: Inhibition of HDAC1 in human U937 cells assessed a increase in histone H3 acetylation in human U937 cells at 5 uM after 24 hrs by Western blot analysis; format: cell-based; details: U-937
Method in brief: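 U937 cells were treated 24 h at 5 µM, then lysed in Triton extraction buffer. Histones were acid-extracted with 0.2 M HCl overnight at 4 °C and protein was quantified by Bradford. 10 µg of histone extract was run on 15% polyacrylamide gels and immunoblotted with pan-acetyl-histone H3 antibody.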

[5] = target: T1, NAD-dependent protein deacetylase sirtuin-1 (Homo sapiens) (UniProt Q96EB6); assay: Inhibition of recombinant human SIRT1 lysine deacetylase activity at 50 uM after 60 mins by fluorimetry relative to control
T1 sequence (whole entry): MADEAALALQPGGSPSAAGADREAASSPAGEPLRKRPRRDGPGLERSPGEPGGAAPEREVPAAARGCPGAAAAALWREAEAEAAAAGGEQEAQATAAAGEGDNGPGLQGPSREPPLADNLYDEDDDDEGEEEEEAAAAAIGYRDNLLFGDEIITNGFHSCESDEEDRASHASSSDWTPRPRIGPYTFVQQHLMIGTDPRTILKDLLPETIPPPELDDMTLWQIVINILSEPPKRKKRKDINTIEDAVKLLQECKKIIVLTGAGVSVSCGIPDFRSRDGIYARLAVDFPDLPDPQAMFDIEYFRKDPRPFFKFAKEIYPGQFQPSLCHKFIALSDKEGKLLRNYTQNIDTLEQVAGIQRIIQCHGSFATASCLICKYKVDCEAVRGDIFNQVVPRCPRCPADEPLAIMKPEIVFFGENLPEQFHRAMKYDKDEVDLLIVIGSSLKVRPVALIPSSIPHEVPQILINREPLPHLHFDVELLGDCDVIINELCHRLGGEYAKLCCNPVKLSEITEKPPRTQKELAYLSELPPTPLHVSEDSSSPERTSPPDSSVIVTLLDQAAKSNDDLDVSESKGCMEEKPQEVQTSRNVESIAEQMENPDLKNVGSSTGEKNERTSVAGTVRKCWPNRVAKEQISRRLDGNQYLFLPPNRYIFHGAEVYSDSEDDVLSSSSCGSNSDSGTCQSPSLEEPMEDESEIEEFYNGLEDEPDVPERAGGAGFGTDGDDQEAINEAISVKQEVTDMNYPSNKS
Method in brief: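 Human SIRT1 expressed in E. coli BL21 and affinity-purified (1 µg) was reacted with acetylated p53 peptide (aa 379–382), 1 mM DTT and 200 µM NAD⁺, with compound at 50 µM, 60 min at 37 °C. Fluorescence was read at ex 360/em 450 nm. Results are mean and SD of four independent experiments as percent of untreated control.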

[6] = target: CREB-binding protein/Histone acetyltransferase p300 (Homo sapiens) (UniProt Q09472+Q92793); assay: Inhibition of recombinant human p300/CBP using [3H]-acetyl CoA at 50 uM after 2 hrs by scintillation counting relative to control; format: protein assay
Method in brief: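 CBP fragment (aa 1098–1877) expressed in E. coli BL21 and affinity-purified (1 µg) was incubated in HAT buffer with histone H4 peptide (aa 2–24, 10 µg) and 20 µM acetyl CoA carrying 0.5 µCi/mL [³H]-acetyl CoA, compound at 50 µM, for 2 h at 37 °C. Samples were spotted on P81 paper in triplicate, washed in TCA and acetone, and counted. Output is percent of untreated control.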

[7] = Inhibition of HDAC in cell-free system
[8] = Inhibition of DNMT in cell-free system
[9] = system: U-937; assay: Induction of human U937 cell differentiation into granulocytes assessed as expression of CD11c marker on cell membrane at 5 uM after 30 to 40 hrs by PI staining based FACS analysis; format: functional
Method in brief: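 After 5 µM treatment, U937 cells were stained with PE-conjugated anti-CD11c; controls got PE mouse IgG1, 30 min at 4 °C in the dark. Cells were washed and taken up in PBS with propidium iodide (0.25 µg/mL), then read by FACS. Result is percent CD11c-positive/PI-negative cells, mean of independent quadruplicates.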

[10] = system: U-937; assay: Cell cycle arrest in human U937 cells assessed as accumulation at G1 phase at 5 uM by propidium iodide staining based flow cytometry; format: functional; details: TDE = time-dependent effect; method in brief: as §1
[11] = system: U-937; assay: Cell cycle arrest in human U937 cells assessed as accumulation at G2/M phase at 5 uM after 30 hrs by propidium iodide staining based flow cytometry; format: functional; method in brief: as §1
[12] = system: U-937; assay: Cell cycle arrest in human U937 cells assessed as accumulation at G1 phase at 5 uM after 48 hrs by propidium iodide staining based flow cytometry; format: functional; method in brief: as §1
[13] = system: U-937; assay: Cell cycle arrest in human U937 cells assessed as accumulation at S phase at 5 uM after 48 hrs by propidium iodide staining based flow cytometry; format: functional; method in brief: as §1
[14] = system: U-937; assay: Cell cycle arrest in human U937 cells assessed as accumulation at G2/M phase at 5 uM after 48 hrs by propidium iodide staining based flow cytometry; format: functional; method in brief: as §1
[15] = system: U-937; assay: Induction of apoptosis in human U937 cells assessed as caspase 3 activation at 5 uM after 40 hrs by FACS analysis; format: functional, cell-based; method in brief: as §2

Sequence of CREB-binding protein/Histone acetyltransferase p300 (Homo sapiens) (Q09472 whole entry, looked up, the tested form may be a part): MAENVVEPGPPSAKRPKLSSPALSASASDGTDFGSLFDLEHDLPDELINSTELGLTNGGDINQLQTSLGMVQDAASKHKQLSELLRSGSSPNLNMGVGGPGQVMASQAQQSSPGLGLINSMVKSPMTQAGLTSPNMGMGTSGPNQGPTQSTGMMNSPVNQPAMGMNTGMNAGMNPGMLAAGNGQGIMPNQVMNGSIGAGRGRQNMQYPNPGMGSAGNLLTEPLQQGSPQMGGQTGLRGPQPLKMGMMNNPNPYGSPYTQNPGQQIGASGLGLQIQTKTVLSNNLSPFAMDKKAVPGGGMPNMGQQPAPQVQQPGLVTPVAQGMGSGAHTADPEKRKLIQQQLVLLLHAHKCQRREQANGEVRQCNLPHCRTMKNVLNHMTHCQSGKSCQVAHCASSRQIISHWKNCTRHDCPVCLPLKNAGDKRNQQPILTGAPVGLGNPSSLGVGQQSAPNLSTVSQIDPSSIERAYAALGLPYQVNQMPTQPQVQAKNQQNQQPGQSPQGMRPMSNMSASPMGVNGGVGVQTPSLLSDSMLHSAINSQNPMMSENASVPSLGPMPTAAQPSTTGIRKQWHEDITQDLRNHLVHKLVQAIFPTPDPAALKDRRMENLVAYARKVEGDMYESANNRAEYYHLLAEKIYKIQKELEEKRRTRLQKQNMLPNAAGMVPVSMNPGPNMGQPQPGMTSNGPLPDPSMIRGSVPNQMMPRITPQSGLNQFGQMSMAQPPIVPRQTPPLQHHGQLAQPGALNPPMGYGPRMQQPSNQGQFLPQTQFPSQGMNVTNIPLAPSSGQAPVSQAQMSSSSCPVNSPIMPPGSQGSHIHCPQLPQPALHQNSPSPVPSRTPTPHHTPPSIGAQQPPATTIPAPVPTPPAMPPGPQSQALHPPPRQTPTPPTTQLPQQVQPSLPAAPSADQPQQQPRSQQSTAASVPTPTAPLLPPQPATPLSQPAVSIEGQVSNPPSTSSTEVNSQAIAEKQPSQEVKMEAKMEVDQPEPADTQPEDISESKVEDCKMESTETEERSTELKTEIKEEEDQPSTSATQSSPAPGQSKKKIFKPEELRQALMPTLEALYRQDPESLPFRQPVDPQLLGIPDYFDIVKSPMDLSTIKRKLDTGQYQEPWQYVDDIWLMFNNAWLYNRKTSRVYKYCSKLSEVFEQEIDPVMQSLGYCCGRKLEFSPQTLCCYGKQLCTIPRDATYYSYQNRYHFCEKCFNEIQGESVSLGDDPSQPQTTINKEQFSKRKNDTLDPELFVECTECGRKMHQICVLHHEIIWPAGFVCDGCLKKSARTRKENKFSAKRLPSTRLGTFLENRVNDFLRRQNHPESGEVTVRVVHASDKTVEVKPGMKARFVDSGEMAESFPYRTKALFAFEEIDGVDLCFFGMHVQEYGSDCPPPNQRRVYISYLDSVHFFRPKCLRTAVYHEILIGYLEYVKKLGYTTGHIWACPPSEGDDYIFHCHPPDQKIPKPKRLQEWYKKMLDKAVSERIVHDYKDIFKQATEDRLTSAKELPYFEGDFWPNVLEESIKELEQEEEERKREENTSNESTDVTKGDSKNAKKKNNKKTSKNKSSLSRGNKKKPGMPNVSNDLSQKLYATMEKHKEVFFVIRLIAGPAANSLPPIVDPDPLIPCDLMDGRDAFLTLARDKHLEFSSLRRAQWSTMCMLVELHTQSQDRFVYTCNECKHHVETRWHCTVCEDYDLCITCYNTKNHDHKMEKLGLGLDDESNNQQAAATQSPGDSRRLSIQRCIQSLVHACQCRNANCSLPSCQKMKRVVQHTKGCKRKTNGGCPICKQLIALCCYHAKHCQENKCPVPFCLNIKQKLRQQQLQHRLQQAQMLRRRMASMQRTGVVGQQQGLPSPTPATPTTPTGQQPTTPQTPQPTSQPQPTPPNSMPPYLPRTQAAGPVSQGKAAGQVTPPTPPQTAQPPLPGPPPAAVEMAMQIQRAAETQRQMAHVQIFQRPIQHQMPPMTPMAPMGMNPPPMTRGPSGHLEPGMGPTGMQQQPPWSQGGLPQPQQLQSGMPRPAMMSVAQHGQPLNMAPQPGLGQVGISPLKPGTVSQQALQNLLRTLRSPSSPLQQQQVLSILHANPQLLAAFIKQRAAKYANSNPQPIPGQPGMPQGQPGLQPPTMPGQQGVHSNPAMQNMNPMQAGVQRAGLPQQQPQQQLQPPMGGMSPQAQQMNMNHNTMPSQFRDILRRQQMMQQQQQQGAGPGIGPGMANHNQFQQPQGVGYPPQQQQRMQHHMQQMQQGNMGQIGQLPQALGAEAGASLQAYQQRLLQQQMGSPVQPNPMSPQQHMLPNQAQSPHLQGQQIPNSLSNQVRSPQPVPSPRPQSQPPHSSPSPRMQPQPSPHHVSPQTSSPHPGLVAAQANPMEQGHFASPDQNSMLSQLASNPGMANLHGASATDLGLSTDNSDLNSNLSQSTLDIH
Sequence of CREB-binding protein/Histone acetyltransferase p300 (Homo sapiens) (Q92793 whole entry, looked up, the tested form may be a part): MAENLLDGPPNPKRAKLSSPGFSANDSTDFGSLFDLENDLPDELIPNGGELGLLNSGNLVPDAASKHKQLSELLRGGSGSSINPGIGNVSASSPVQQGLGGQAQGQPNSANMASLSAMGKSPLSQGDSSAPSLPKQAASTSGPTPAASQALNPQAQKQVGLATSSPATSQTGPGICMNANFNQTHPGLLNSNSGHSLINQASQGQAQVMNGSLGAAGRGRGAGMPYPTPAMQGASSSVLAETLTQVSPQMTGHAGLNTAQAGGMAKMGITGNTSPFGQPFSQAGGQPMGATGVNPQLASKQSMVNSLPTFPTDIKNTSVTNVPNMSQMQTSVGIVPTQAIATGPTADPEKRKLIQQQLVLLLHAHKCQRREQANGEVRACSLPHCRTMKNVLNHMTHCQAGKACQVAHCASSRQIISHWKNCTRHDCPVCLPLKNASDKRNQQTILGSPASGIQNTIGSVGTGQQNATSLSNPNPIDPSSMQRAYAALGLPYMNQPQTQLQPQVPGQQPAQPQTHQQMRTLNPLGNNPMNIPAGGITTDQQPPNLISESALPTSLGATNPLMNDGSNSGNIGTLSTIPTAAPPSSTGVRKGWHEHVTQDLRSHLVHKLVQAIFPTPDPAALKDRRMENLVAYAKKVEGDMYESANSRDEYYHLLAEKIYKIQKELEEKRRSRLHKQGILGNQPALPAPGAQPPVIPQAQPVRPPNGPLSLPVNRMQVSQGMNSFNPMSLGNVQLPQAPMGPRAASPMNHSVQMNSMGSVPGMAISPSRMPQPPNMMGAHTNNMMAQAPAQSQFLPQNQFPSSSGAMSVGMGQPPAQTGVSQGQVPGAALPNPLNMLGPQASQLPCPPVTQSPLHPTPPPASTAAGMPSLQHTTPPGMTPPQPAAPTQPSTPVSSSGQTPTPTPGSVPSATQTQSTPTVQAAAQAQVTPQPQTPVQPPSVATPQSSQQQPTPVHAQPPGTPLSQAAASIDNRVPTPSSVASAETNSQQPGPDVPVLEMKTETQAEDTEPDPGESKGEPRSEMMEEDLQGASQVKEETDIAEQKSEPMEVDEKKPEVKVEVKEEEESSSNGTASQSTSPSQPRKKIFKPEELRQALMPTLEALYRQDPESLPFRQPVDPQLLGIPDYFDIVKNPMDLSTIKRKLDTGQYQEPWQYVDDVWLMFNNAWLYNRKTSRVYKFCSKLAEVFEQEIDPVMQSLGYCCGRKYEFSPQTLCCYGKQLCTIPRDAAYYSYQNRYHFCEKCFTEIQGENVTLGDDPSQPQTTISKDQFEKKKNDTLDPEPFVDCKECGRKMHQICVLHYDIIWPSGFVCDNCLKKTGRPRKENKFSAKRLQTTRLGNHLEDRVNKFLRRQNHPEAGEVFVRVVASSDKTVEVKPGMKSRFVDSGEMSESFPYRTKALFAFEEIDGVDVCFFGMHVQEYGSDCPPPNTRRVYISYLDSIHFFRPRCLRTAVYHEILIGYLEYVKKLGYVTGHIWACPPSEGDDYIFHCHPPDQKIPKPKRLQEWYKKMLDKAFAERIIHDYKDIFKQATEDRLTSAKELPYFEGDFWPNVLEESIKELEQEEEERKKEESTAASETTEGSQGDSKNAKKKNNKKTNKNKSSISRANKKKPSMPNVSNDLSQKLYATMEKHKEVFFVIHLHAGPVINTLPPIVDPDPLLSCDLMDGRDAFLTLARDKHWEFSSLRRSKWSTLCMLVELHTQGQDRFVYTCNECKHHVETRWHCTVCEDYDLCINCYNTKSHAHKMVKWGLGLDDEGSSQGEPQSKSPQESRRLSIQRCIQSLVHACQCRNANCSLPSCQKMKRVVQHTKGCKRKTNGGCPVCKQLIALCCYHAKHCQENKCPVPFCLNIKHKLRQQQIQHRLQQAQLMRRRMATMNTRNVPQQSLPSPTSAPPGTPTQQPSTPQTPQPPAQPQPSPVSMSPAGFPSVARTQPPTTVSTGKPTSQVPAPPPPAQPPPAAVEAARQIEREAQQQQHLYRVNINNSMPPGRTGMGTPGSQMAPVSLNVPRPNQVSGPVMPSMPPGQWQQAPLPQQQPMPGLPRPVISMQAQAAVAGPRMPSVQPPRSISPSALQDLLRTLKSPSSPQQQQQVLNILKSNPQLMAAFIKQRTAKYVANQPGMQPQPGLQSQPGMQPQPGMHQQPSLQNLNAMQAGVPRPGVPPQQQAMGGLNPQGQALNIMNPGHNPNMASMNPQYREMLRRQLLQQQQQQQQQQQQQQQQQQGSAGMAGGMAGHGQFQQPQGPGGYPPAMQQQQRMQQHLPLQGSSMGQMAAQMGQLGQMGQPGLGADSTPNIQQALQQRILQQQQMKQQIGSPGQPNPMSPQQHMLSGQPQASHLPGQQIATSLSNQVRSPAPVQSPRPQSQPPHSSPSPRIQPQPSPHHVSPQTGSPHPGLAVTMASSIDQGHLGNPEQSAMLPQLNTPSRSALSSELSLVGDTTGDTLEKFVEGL

Structure (SMILES) | inhibition [1] | Activity [2] | Activity [4] | inhibition [5] | inhibition [6] | other results
O=C(NCCSSCCNC(=O)/C(Cc1ccccc1)=N/O)/C(Cc1ccccc1)=N/O | Active | 80% | Active | Active | inactive | caspase 3 activation [3]: 30%
O=C(NCCCCCCSSCCCCCCNC(=O)/C(Cc1ccc(O)c(Br)c1)=N/O)/C(Cc1ccc(O)c(Br)c1)=N/O | inactive |  |  |  |  | 
Cc1ccc(C(=O)Nc2ccc(S(=O)(=O)O)c3cc(S(=O)(=O)O)cc(S(=O)(=O)O)c23)cc1NC(=O)c1cccc(NC(=O)Nc2cccc(C(=O)Nc3cc(C(=O)Nc4ccc(S(=O)(=O)O)c5cc(S(=O)(=O)O)cc(S(=O)(=O)O)c45)ccc3C)c2)c1 |  |  |  | Active |  | 
O=C(NCCCSSCCCNC(=O)/C(Cc1ccc(O)c(Br)c1)=N/O)/C(Cc1ccc(O)c(Br)c1)=N/O | inactive |  |  |  |  | 
O=C(NCCSSCCNC(=O)/C(Cc1ccc(O)c(Br)c1)=N/O)/C(Cc1ccc(O)c(Br)c1)=N/O [PSAMMAPLIN A] | Active | 60% |  | Active | inactive | IC50 [7]: 4.2 nM; IC50 [8]: 18.6 nM; Activity [3]: Active; Activity [9]: Active; Activity [10]: tde
O=C(NCCCCCSSCCCCCNC(=O)/C(Cc1ccc(O)c(Br)c1)=N/O)/C(Cc1ccc(O)c(Br)c1)=N/O | inactive |  |  |  |  | 
O=C(NCCSSCCNC(=O)/C(Cc1ccc(O)cc1)=N/O)/C(Cc1ccc(O)cc1)=N/O | Active | 80% | Active | Active | inactive | caspase 3 activation [3]: 30%
COCCNC(=O)/C(Cc1ccc(O)c(Br)c1)=N/O | inactive |  |  |  |  | 
Nc1ccccc1NC(=O)c1ccc(CNC(=O)OCc2cccnc2)cc1 |  | Active |  |  |  | 
O=C(NCCSSCCNC(=O)/C(Cc1ccc(O)c(I)c1)=N/O)/C(Cc1ccc(O)c(I)c1)=N/O | Active | 80% | Active | Active | inactive | caspase 3 activation [3]: 30%
O=C(NCCO)/C(Cc1ccc(O)c(Br)c1)=N/O | inactive |  |  |  |  | 
O=C1C=CC2(C=C1Br)CC(C(=O)NCCSSCCNC(=O)C1=NOC3(C=CC(=O)C(Br)=C3)C1)=NO2 (stereo not given) | inactive |  |  |  |  | Activity [11]: Active; Activity [12]: inactive; Activity [13]: inactive; Activity [14]: inactive; Activity [3]: Active
O=C(NCCCCSSCCCCNC(=O)/C(Cc1ccc(O)c(Br)c1)=N/O)/C(Cc1ccc(O)c(Br)c1)=N/O | inactive |  |  |  |  | 
O=C(NCCSSCCNC(=O)/C(Cc1cccc(O)c1)=N/O)/C(Cc1cccc(O)c1)=N/O | Active | 80% | Active | Active | inactive | caspase 3 activation [3]: 30%
O=C(NCCCCCCNC(=O)/C(Cc1ccc(O)c(Br)c1)=N/O)/C(Cc1ccc(O)c(Br)c1)=N/O | inactive |  |  |  |  | 
CSCCNC(=O)/C(Cc1ccc(O)c(Br)c1)=N/O | inactive |  |  |  |  | Activity [9]: Active
O=C(CCc1ccc(O)c(Br)c1)NCCSSCCNC(=O)CCc1ccc(O)c(Br)c1 | inactive | 80% |  | Active | inactive | Activity [15]: inactive
O=C(NCCSSCCNC(=O)/C(Cc1ccc(O)c(Cl)c1)=N/O)/C(Cc1ccc(O)c(Cl)c1)=N/O | Active | 80% | Active | Active | inactive | caspase 3 activation [3]: 30%
O=C(NCCSSCCNC(=O)/C(Cc1ccc(O)c(F)c1)=N/O)/C(Cc1ccc(O)c(F)c1)=N/O | Active | 80% | Active | Active | inactive | caspase 3 activation [3]: 30%
O=C(CCCCCCC(=O)Nc1ccccc1)NO |  | Active |  |  |  | 
C=CC/C=C\C/C=C\CCCCCCCc1cccc(O)c1C(=O)O |  |  |  |  | Active | 
O=C(NCCSSCCNC(=O)/C(Cc1cc(Br)c(O)c(Br)c1)=N/O)/C(Cc1cc(Br)c(O)c(Br)c1)=N/O | inactive | 80% | Active | Active | inactive | Activity [15]: inactive
